Results from ChEMBL document CHEMBL1123436, “Comparative toxicities and analgesic activities of three monomethylated analogues of acetaminophen” (J Med Chem, 1986).

Assays:
[1] = species on record: Mus musculus; assay: Analgesic activity determined in mice using the Bradykinin-induced Writhing test; type: functional
Outline: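 Male CD1 mice (15–20 g), test drug given orally 15 min before bradykinin ip (4 μg in 0.2 mL sterile water), then a second bradykinin injection (0.2 μg/0.1 mL) 15 min later. Writhing was scored over the next 10 min, with control groups of 10 mice. ED50 was derived by log-probit analysis from at least five doses, with 95% limits.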

[2] = tested on: Mus musculus; assay: (§1) Hepatotoxicity in Swiss-Webster Mice Caused by compound at 400 mg/kg (i.p.) dose; type: functional; details: route intraperitoneal
Outline: (§2)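 Male Swiss-Webster mice (20 g), groups of 10, were given a single ip dose of drug in saline with no pretreatment. Survivors were decapitated at 24 h and counted. Plasma ALT was measured, and liver sections (formalin-fixed, paraffin, H&E) were scored for necrosis severity in survivors. Values are means ± SE.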

[3] = tested on: Mus musculus; assay: (§3) Hepatotoxicity in Swiss-Webster Mice Caused by compound at 750 mg/kg (i.p.) dose; type: functional; details: route intraperitoneal; outline: as §2
[4] = tested on: Mus musculus; assay: as §1; type: functional, organism-based; design: dose 400 mg/kg; outline: as §2
[5] = tested on: Mus musculus; assay: as §3; type: functional, organism-based; design: dose 750 mg/kg; outline: as §2
[6] = tested on: Mus musculus; assay: Hepatotoxicity in Swiss-Webster Mice Caused by compound at 400 mg/kg (i.p.) dose; 9/10; type: functional; details: route intraperitoneal; outline: as §2
[7] = (§4) Hepatotoxicity in Swiss-Webster Mice Caused by compound at 400 mg/kg (i.p.) (phenobarbital pretreated animals)dose; type: functional, Mus musculus; details: route intraperitoneal
Outline: (§5)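 Male Swiss-Webster mice (20 g), groups of 10. Sodium phenobarbital (80 mg/kg ip) was given 72, 60, 48 and 24 h before drug, then drug ip in saline. At 24 h: survivors counted, plasma ALT measured, and H&E liver sections scored for necrosis in survivors. Values are means ± SE.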

[8] = tested on: Mus musculus; assay: as §4; type: functional, organism-based; design: dose 400 mg/kg; outline: as §5
[9] = (§6) Hepatotoxicity in Swiss-Webster Mice Caused by compound at 400 mg/kg (i.p.) (cobaltous chloride pretreated animals)dose; type: functional, Mus musculus; details: route intraperitoneal
Outline: (§7)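 Male Swiss-Webster mice (20 g), groups of 10. Cobaltous chloride (30 mg/kg ip) was given 48, 36, 24 and 12 h before drug, then drug ip in saline. At 24 h: survivors counted, plasma ALT measured, and H&E liver sections scored for necrosis in survivors. Values are means ± SE.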

[10] = tested on: Mus musculus; assay: Hepatotoxicity in Swiss-Webster Mice Caused by compound at 750 mg/kg (i.p.) dose; 4/10; type: functional; details: route intraperitoneal; outline: as §2
[11] = tested on: Mus musculus; assay: (§8) Hepatotoxicity in Swiss-Webster Mice Caused by compound at 1000 mg/kg (i.p.) (pipernonyl butoxide pretreated animals)dose; type: functional, organism-based; design: dose 1000 mg/kg
Outline: (§9)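 Male Swiss-Webster mice (20 g), groups of 10. Piperonyl butoxide (neat, single 1360 mg/kg ip dose) was given 30 min before drug, then drug ip in saline. At 24 h: survivors counted, plasma ALT measured, and H&E liver sections scored for necrosis in survivors. Values are means ± SE.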

[12] = tested on: Mus musculus; assay: Hepatotoxicity in Swiss-Webster Mice Caused by compound at 400 mg/kg (i.p.) (pipernonyl butoxide pretreated animals)dose; 9/10; type: functional; details: route intraperitoneal; outline: as §9
[13] = tested on: Mus musculus; assay: as §6; type: functional, organism-based; design: dose 400 mg/kg; outline: as §7
[14] = Hepatotoxicity in Swiss-Webster Mice Caused by compound at 400 mg/kg (i.p.) (cobaltous chloride pretreated animals)dose; 8/10; type: functional, Mus musculus; details: route intraperitoneal; outline: as §7
[15] = Hepatotoxicity in Swiss-Webster Mice Caused by compound at 400 mg/kg (i.p.) (phenobarbital pretreated animals)dose; 4/10; type: functional, Mus musculus; details: route intraperitoneal; outline: as §5
[16] = tested on: Mus musculus; assay: Hepatotoxicity in Swiss-Webster Mice Caused by compound at 400 mg/kg (i.p.) (pipernonyl butoxide pretreated animals)dose; type: functional; details: route intraperitoneal; outline: as §9
[17] = (§10) Hepatotoxicity in Swiss-Webster Mice Caused by compound at 1000 mg/kg (i.p.) (phenobarbital pretreated animals)dose; type: functional, Mus musculus; details: route intraperitoneal; outline: as §5
[18] = Hepatotoxicity in Swiss-Webster Mice Caused by compound at 1000 mg/kg (i.p.) (phenobarbital pretreated animals)dose; 5/10; type: functional, Mus musculus; details: route intraperitoneal; outline: as §5
[19] = tested on: Mus musculus; assay: Hepatotoxicity in Swiss-Webster Mice Caused by compound at 1000 mg/kg (i.p.) (cobaltous chloride pretreated animals)dose; type: functional, organism-based; design: dose 1000 mg/kg; outline: as §7
[20] = tested on: Mus musculus; assay: (§11) Hepatotoxicity in Swiss-Webster Mice Caused by compound at 1000 mg/kg (i.p.) dose; type: functional; details: route intraperitoneal; outline: as §2
[21] = tested on: Mus musculus; assay: as §11; type: functional, organism-based; design: dose 1000 mg/kg; outline: as §2
[22] = tested on: Mus musculus; assay: Hepatotoxicity in Swiss-Webster Mice Caused by compound at 1000 mg/kg (i.p.) dose; 8/10; type: functional; details: route intraperitoneal; outline: as §2
[23] = tested on: Mus musculus; assay: Hepatotoxicity in Swiss-Webster Mice Caused by compound at 750 mg/kg (i.p.) dose; 10/10; type: functional; details: route intraperitoneal; outline: as §2
[24] = tested on: Mus musculus; assay: as §10; type: functional, organism-based; design: dose 1000 mg/kg; outline: as §5
[25] = tested on: Mus musculus; assay: Hepatotoxicity in Swiss-Webster Mice Caused by compound at 1000 mg/kg (i.p.) (pipernonyl butoxide pretreated animals)dose; 10/10; type: functional; details: route intraperitoneal; outline: as §9
[26] = Hepatotoxicity in Swiss-Webster Mice Caused by compound at 1000 mg/kg (i.p.) (cobaltous chloride pretreated animals)dose; 9/10; type: functional, Mus musculus; details: route intraperitoneal; outline: as §7
[27] = tested on: Mus musculus; assay: as §8; type: functional; details: route intraperitoneal; outline: as §9

In the case of `CC(=O)Nc1ccc(O)c(C)c1`, the ED50 [1] is reported as 94.6 mg/kg, the “Hepatic necrosis in survivors” value [2] is reported as 1 and the “Hepatic necrosis in survivors” value [3] is reported as 2.75. For the same molecule, the Plasma ALT at 24 h [4] was 1080 mU ml-1, the Plasma ALT at 24 h [5] was 3250 mU ml-1 and the “Survivors at 24 h” value [6] was 9. The “Hepatic necrosis in survivors” value [7] was 3.5, the Plasma ALT at 24 h [8] was 5130 mU ml-1 and the “Hepatic necrosis in survivors” value [9] was 0.56. The “Survivors at 24 h” value [10] was 4, the Plasma ALT at 24 h [11] was 83 mU ml-1 and the “Survivors at 24 h” value [12] was 9. For the same molecule, the Plasma ALT at 24 h [13] was 345 mU ml-1, the “Survivors at 24 h” value [14] was 8 and the “Survivors at 24 h” value [15] was 4. For the same molecule, the “Hepatic necrosis in survivors” value [16] was 0.

For `CC(=O)Nc1ccc(O)cc1C`, the ED50 [1] was 177 mg/kg, the “Hepatic necrosis in survivors” value [3] was 0.8 and the Plasma ALT at 24 h [5] was 690 mU ml-1. The “Hepatic necrosis in survivors” value [17] was 3.4, the “Survivors at 24 h” value [18] was 5 and the Plasma ALT at 24 h [19] was 40 mU ml-1. For the same molecule, the “Hepatic necrosis in survivors” value [20] was 1.75, the Plasma ALT at 24 h [21] was 2110 mU ml-1 and the “Survivors at 24 h” value [22] was 8. The “Survivors at 24 h” value [23] was 10, the Plasma ALT at 24 h [24] was 3920 mU ml-1 and the Plasma ALT at 24 h [11] was 75 mU ml-1. For the same molecule, the “Survivors at 24 h” value [25] was 10, the “Survivors at 24 h” value [26] was 9 and the “Hepatic necrosis in survivors” value [27] was 0.
